This is an account of results in ChEMBL document CHEMBL4513216, “Probing the Open Global Health Chemical Diversity Library for Multistage-Active Starting Points for Next-Generation Antimalarials” (ACS Infect Dis, 2020).

The series is described as follows: Toxicity liver stage against HepG2, at 10uM. The series is classed as cell-based. The arrangement: test concentration 10 uM, cell line HepG2-A16-CD81EGFP. Particulars: human, HepG2-A16-CD81EGFP cells; read-out: INHIBITION
A digest of the protocol:
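Uninfected HepG2-A16-CD81EGFP cells, 3 × 10^3 per well, 1536-well, plated on prespotted compound at 10 μM final, parasite-free screening media added to match infected plates; puromycin 10 μM positive, DMSO 0.5% negative; run in parallel with 48 h PbLuc assay at 37 °C, 5% CO2; viability by CellTiter-Glo luminescence, normalized to controls.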
`Cc1ccn(-c2ccccc2NCc2cccnc2C)n1`: the cytotoxicity at 10 µM stood at 1.34%.
With `CC(C)c1ncc2c(n1)CN(Cc1ccc3c(c1)OCCO3)CC2`, the cytotoxicity at 10 µM was -0.996%.
On to `COc1cccc(C(=O)NCC2CCN(C(=O)c3ccoc3)CC2)c1`, for which the cytotoxicity at 10 µM was determined as 15.9%.
Consider `CCC1C(=O)NCCN1c1cc(C)ncn1` (stereo not drawn), for which the cytotoxicity at 10 µM was determined as 3.41%.
As for `CCN1CCC(NN2CCN(C)CC2)CC1`, the cytotoxicity at 10 µM was determined as 0.935%.
In the case of `Cc1cc(N2CCOC(c3ccc(C(N)=O)cn3)C2)ncn1` (stereo not drawn) it was 5.45%; in that of `COCCNC(=O)N1CCSC2(CCCCC2)C1`, 2.07%; in that of `CN(c1ccc(C#N)cn1)C1CCCN(Cc2noc(C3CC3)n2)C1` (stereo not drawn), -17.2%.
Take `Cc1cc(C(=O)N2CCCC(n3ccnc3)C2)c(C)n1C1CC1` (stereo not drawn): the cytotoxicity at 10 µM came out at 1.19%.
Under `O=C(CCc1cc(O)no1)N1CCCC(COc2ccccc2F)C1` (stereo not drawn) stands 0.296%.
Consider `CC(OCc1ccccc1)C(=O)NCc1ccc(N(C)C)cc1` (stereo not drawn), for which the cytotoxicity at 10 µM was -12%.
For `CCC(CC)c1cc(CNC(=O)N2CCCC(N(C)C)C2)on1` (stereo not drawn), the cytotoxicity at 10 µM came to 1.47%.
For the compound `CCc1ccc(CN2C[C@@H](C)C3(CCN(CC(=O)N(C)C)C3=O)C2)o1` (stereo partly drawn), the cytotoxicity at 10 µM is 1.11%.
For `CCCn1cc(C(=O)N2CCCC(c3nccn3CCOC)C2)c(C)n1` (stereo not drawn), the cytotoxicity at 10 µM came to 0.00455%.
As to `O=C1[C@H]2CN(Cc3ccncc3)C[C@H]2CN1c1ccsc1`, the cytotoxicity at 10 µM was -81.1%.
Under `O=C(Nc1ccccc1OCc1ccccn1)NC1CCOCC1` stands 6.78%; under `CS(=O)(=O)N1CCN(Cc2ccc(F)cc2Br)CC1`, 0.0667%.
In the case of `O=S(=O)(NC1=NCN(CCc2cccs2)CN1)c1ccc(Cl)cc1`, the cytotoxicity at 10 µM was -2.03%.
Regarding `COCCN(Cc1ccccn1)C(=O)c1ccc(=O)n(C)c1`, the cytotoxicity at 10 µM is -16.8%.
As to `COc1cc(-c2cc(C3CCOC3)c(C#N)c(N)n2)ccc1O` (stereo not drawn), the cytotoxicity at 10 µM was -0.412%.
Regarding `CC[C@H]1CN(C(=O)C(C)(C)C)CC[C@H]1CC(=O)O`, the cytotoxicity at 10 µM is -0.61%.
For the compound `CCN(CC)C(=O)c1ccc(Cl)c(NC(=O)c2cc[nH]n2)c1`, the cytotoxicity at 10 µM was 7.86%.
With `O=C(NCc1csc(Br)c1)N1CCOCC1`, the cytotoxicity at 10 µM was -7.45%.
Take `CC1c2ccc(F)cc2CCN1C(=O)c1nc(=O)[nH][nH]1` (stereo not drawn): the cytotoxicity at 10 µM turned out to be 15.6%.
Under `c1csc(N2CCCN(Cc3noc(C4CC4)n3)CC2)n1` stands 3.41%; under `CCS(=O)(=O)Nc1cnn(Cc2cccc(Cl)c2)c1`, -11.5%.
`O=C(NCc1nnc2n1CCCCC2)N1CCc2sccc2C1`: the cytotoxicity at 10 µM was 0.553%.
On to `COC(=O)C(c1cc(F)ccc1F)N(C)C(=O)c1cnccn1` (stereo not drawn), for which the cytotoxicity at 10 µM came out at 6.43%.
Under `CCCN1CCCC(O)(c2nc(C)c(COc3ccccc3)s2)CC1` (stereo not drawn) stands 2.27%; under `Clc1ccc(C2(CNC3=NCCN3)CC2)cc1`, 7.38%.
For `CN(C)S(=O)(=O)NCC1CCN(Cc2ccccc2F)CC1`, the cytotoxicity at 10 µM was -0.768%.
For the compound `Fc1cccc(CN2CCC(c3cc4ncccc4cn3)CC2)c1F`, the cytotoxicity at 10 µM is -7.62%.
As to `Cc1ccccc1CN(CCN(C)C)Cc1ncc[nH]1`, the cytotoxicity at 10 µM was -7.11%.
On to `Clc1ccc(-c2nnc(CNCCn3cccn3)o2)c(Cl)c1`, for which the cytotoxicity at 10 µM was -4.86%.
In the case of `O=c1cc(N2CCOCC2)cnn1CCc1ccc(F)cc1`, the cytotoxicity at 10 µM turned out to be 8.01%.
Turning to `CCOc1ccccc1-c1cc2c(cc1C(N)=O)OCO2`, the cytotoxicity at 10 µM came out at 5.05%.
In the case of `O=C(NCc1cnc2n1CCN(CC1CC1)C2)C1CC1` it was 5.06%.
For `O=C1CC(N(C(=O)Cc2csc(-c3ccccc3)n2)C2CC2)C(=O)N1` (stereo not drawn), the cytotoxicity at 10 µM turned out to be 3.51%.
Take `CC(OCC(F)(F)F)C(=O)N1CCCCC1` (stereo not drawn): the cytotoxicity at 10 µM was -3.45%.
With `Cc1ccc(CN(C)C(=O)CN2CC(n3cccn3)C2)o1`, the cytotoxicity at 10 µM is -0.0582%.
For the compound `CO[C@H]1CNC[C@@H]1NC(=O)CCc1nc(-c2ccccc2)no1`, the cytotoxicity at 10 µM is -1.13%.
For `CCC(Nc1cccc(OC)c1)C(=O)N(CCOC)Cc1cnn(C)c1` (stereo not drawn), the cytotoxicity at 10 µM is -1.28%.
Turning to `Cc1nn(CN(CC(C)C)C2CC2)c(=O)c2noc(C)c12`, the cytotoxicity at 10 µM is -3.39%.
In the case of `Cc1cncc(C(=O)N2CCNCC2C(=O)Nc2ccc(C)nc2)c1` (stereo not drawn) it was -5.19%; in that of `CS(=O)(=O)N1CCOCC2(CCN(C(=O)c3cnccn3)CC2)C1`, -0.152%; in that of `O=C(c1ccnn1COc1ccc(Cl)cc1)N1CCSCC1`, -4.56%.
In the case of `Cn1nc2c(cc1=O)CN(Cc1nc(-c3ccco3)no1)CC2`, the cytotoxicity at 10 µM is 1.22%.
In the case of `COCc1cncc2c1CCN(Cc1ccccn1)C2` it was -10.2%; in that of `CCC(C)(C)C(=O)NCCCOC1CCOC1` (stereo not drawn), -6.21%; in that of `O=C(NCCCF)Nc1ccc2nc(N3CCOCC3)oc2c1`, 2.77%.
Under `CCC(NC(=O)NCC(=O)NC(C)C)c1cc(F)ccc1F` (stereo not drawn) stands 0.447%.
Under `Cc1nc(C2CCNCC2)cc(N2CCOc3ccccc3C2)n1` stands -2.3%; under `CCOCC(O)CN1CCN(C(=O)c2cnc3n[nH]c(C)c3c2)CC1` (stereo not drawn), -7.69%.
For `CCCC(O)CN1CCC(=O)N(CC)Cc2cc3c(cc21)OCO3` (stereo not drawn), the cytotoxicity at 10 µM was -18.5%.
On to `Cc1cc(=O)n2ncnc2n1CC(O)c1ccc(F)cc1F` (stereo not drawn), for which the cytotoxicity at 10 µM is -1.2%.
For the compound `CC(C)c1cnc(CN(C)C2CCN(CCn3cc(C#N)cn3)C2)o1` (stereo not drawn), the cytotoxicity at 10 µM is -4.98%.
`COc1ncc(CN2C[C@@H]3C[C@@H](O)CN3C[C@@H]2Cc2ccccc2)cn1`: the cytotoxicity at 10 µM is -6.86%.
For the compound `CCOC(=O)CNC(=O)NCc1cc(C)n(-c2ccc(OC)cc2)c1C`, the cytotoxicity at 10 µM came to 8.27%.
For the compound `Cc1oc(C(=O)O)cc1S(=O)(=O)Nc1cccc(-n2nccc2C)c1`, the cytotoxicity at 10 µM is 4.46%.
Turning to `CN(C)C(=O)[C@@H]1CCO[C@@H]2CCN(CCc3ccccc3)C[C@@H]21`, the cytotoxicity at 10 µM was -9.55%.
For the compound `CN(C)C(=O)c1ccc(C2CCCNC2)nc1` (stereo not drawn), the cytotoxicity at 10 µM is -20.7%.
As for `COc1cccc(CCNC(=O)CN2CCN(C)CC2C)c1` (stereo not drawn), the cytotoxicity at 10 µM is -16.7%.
As for `CS(=O)(=O)NCC1CCCN(C(=O)COc2ccc(F)cc2)C1` (stereo not drawn), the cytotoxicity at 10 µM was -6.38%.
Under `Cc1ccc(Oc2ccc(NC(=O)NCC3CCOC3)cn2)cc1C` (stereo not drawn) stands -5.28%.
Regarding `O=C(CCN1CCCC1c1cccs1)N1CCc2sccc2C1` (stereo not drawn), the cytotoxicity at 10 µM is -0.636%.
For `Cn1cc(CN2C[C@@H]3CCCO[C@@H]3[C@H](NC(=O)CC3CC3)C2)cn1`, the cytotoxicity at 10 µM is -0.00726%.
As for `CC(=O)N1CCOC(c2ccnc(N(C)C)n2)C1` (stereo not drawn), the cytotoxicity at 10 µM was determined as 1.62%.
Under `CCNC(=O)NC(=O)CNC(C)(CC)c1nccs1` (stereo not drawn) stands 7.93%; under `COc1ccccc1OC1CN(C(=O)c2ccccc2C(C)=O)C1`, 7.6%.
Regarding `CC(=O)N1CCN(c2ccc3ccc(C(=O)NC4CCCC4)cn23)CC1`, the cytotoxicity at 10 µM worked out at 8.15%.
In the case of `Cc1noc([C@]23COC[C@H]2CN(S(C)(=O)=O)C3)n1` it was 10.4%.
As to `CN1CCO[C@H]2CN(C(=O)c3ccncc3F)C[C@H]21`, the cytotoxicity at 10 µM was -141%.
As for `CS(=O)(=O)NCc1cnc2n1CCN(Cc1ccoc1)CC2`, the cytotoxicity at 10 µM was -4.1%.
As to `CN1C[C@@H]2CN(C(=O)C3CC=CC3)C[C@@H]2C1=O`, the cytotoxicity at 10 µM was -114%.
As to `Cc1cc(N(C)C)nc(C2(C)CCCN2C(=O)c2cncnc2C)n1` (stereo not drawn), the cytotoxicity at 10 µM was -11.3%.
With `CC(=O)Nc1ccc(CN2C[C@@H]3CC[C@H]2CN(c2ncccn2)C3)cc1`, the cytotoxicity at 10 µM was -0.0298%.
`O=C(Nc1ccccc1)C1CN(C(=O)c2cccs2)CC12CCOCC2` (stereo not drawn): the cytotoxicity at 10 µM was -2.13%.
Regarding `CN1CCC2(CC1)Cc1ccccc1CN(C(=O)CN)C2`, the cytotoxicity at 10 µM is -1.63%.
`Cc1cccc(SC2CCN(C(=O)CCCS(N)(=O)=O)CC2)c1`: the cytotoxicity at 10 µM is -6.01%.
Consider `COc1cccc(CNC2CCCOc3cc(C)ccc32)n1` (stereo not drawn), for which the cytotoxicity at 10 µM came out at 8.53%.
As to `O=C(c1cccnc1)N1CCCC(Cc2nccs2)C1` (stereo not drawn), the cytotoxicity at 10 µM is -2.86%.
Regarding `COc1cc(NC(=O)N(C)CCC2CC2)ncn1`, the cytotoxicity at 10 µM is -1.3%.
`Cc1ccc(CN2CCN(C(=O)c3ccc(CO)cc3)C(C)C2=O)cc1` (stereo not drawn): the cytotoxicity at 10 µM is 6.42%.
As for `CCc1nc(CCNS(=O)(=O)c2cccc(C(=O)N(C)CC)c2)cs1`, the cytotoxicity at 10 µM is -36.2%.
Consider `CS(=O)(=O)N1CCc2ccc(C(=O)N3CCn4ncnc4C3)cc21`, for which the cytotoxicity at 10 µM is -7.79%.
For the compound `CCOC(=O)CN1CC(c2nc(-c3ccsc3)no2)C1`, the cytotoxicity at 10 µM is -12.3%.
In the case of `CCc1nc2n(n1)CC(NCc1nc(-c3cccnc3)no1)CC2` (stereo not drawn) it was -8.66%.
In the case of `Cn1ncnc1CNC1CCCc2cc(F)ccc21` (stereo not drawn) it was -5.62%; in that of `CSc1ccc(C(C)NC(=O)c2cc(C)on2)cc1` (stereo not drawn), 6.01%.
Under `CC1=C[C@@H](CNS(C)(=O)=O)[C@H](C(C)C)C[C@H]1CC(=O)NCCN(C)C` stands 0.559%.
For the compound `CCN1CCN(C2(C(=O)NC3CCCC3)Cc3ccccc3C2)CC1`, the cytotoxicity at 10 µM was -13.8%.
For `CC(C)n1cnnc1CCNCc1cn(CCC(N)=O)c2ccccc12`, the cytotoxicity at 10 µM is -3.81%.
For `COc1ccc(CNCc2ccnc(N3CCCCC3)c2)cc1OC`, the cytotoxicity at 10 µM is 0.222%.
In the case of `O=C(NCCC1=CCCCC1)c1ccc(-n2cccc2)nc1` it was -1.46%; in that of `CCc1nc(CN(C)C2CCN(Cc3nnc(C4CCC4)o3)C2)no1` (stereo not drawn), 0.239%.
In the case of `C1CCN(Cc2nnn3c2CN(CC2CC2)CCC3)C1`, the cytotoxicity at 10 µM was -139%.
For the compound `CNC(=O)c1cnc(C=Cc2cc(OC)c3c(c2)OCCO3)s1`, the cytotoxicity at 10 µM came out at 12.9%.
For the compound `CCS(=O)(=O)N1Cc2ncn(CC3CC3)c2C(COC)C1` (stereo not drawn), the cytotoxicity at 10 µM turned out to be 8.83%.
